Assay results collected from several papers.
Each line is one published result; the experiments were not run side by side.
Sample: plasma

| SMILES | host | route | dose | setting | Tmax [h] |
| --- | --- | --- | --- | --- | --- |
| N#Cc1cccc(-c2ccc3ncc(-c4cc(F)cc(F)c4)c(N4CCC(N)CC4)c3c2)c1O | male human | oral | 20 mg | single dose | 1.5 |
| O=C(COc1ccc(Cl)cc1)NC12CC(c3nnc([C@H]4C[C@@H](OC(F)(F)F)C4)o3)(C1)C2 | human | oral | 45 mg | single dose, fasted, healthy volunteers | 8.02 |
| Cc1cn([C@H]2C[C@H](N=[N+]=[N-])[C@@H](CO)O2)c(=O)[nH]c1=O | human | oral | 600 mg | single dose, healthy volunteers | 0.62 |
| COc1ccc2c(c1)CN(C(=O)CCN1CCC(Cc3ccccc3)CC1)CC[S@@+]2[O-] | male human | intravenous | 0.05 mg/kg | healthy volunteers | 0 |
| OC[C@H]1O[C@@H](c2cc(Cc3ccc(C4CC4)cc3)c(Cl)c3c2CCO3)[C@H](O)[C@@H](O)[C@@H]1O | human | oral | 0.3 mg | single dose, fasted, healthy volunteers | 1.25 |
| C[C@@H](Oc1ccc(S(C)(=O)=O)cc1C(=O)N1C[C@@H]2C[C@]2(c2cc(C(F)(F)F)on2)C1)C(F)(F)F | human | oral | 10 mg | single dose, fed | 2.5 |
| CC1(C)CC[C@]2(NC(=O)C(C)(F)F)CC[C@]3(C)[C@H](C(=O)C=C4[C@@]5(C)C=C(C#N)C(=O)C(C)(C)[C@@H]5CC[C@]43C)[C@@H]2C1 | human | oral | 150 mg | single dose | 12 |
| CC(=O)N(C)[C@H]1CCN(C(=O)c2cnc3c(c2)C[C@](C)(c2ccc(F)cc2)N3)C1 | male human | oral | 30 mg | multiple doses, once daily, steady state | 0.75 |
| CC(C)n1cc(C#N)c2cc(-n3cc(C(=O)O)cn3)ccc21 | human | oral | 200 mg | single dose, fasted, healthy volunteers | 4.01 |
